Results: ChEMBL document CHEMBL4145448, “Broad activity of diphenyleneiodonium analogues against Mycobacterium tuberculosis, malaria parasites and bacterial pathogens” (Eur J Med Chem, 2018)

Tests used:
[1] = Selectivity index, ratio of CC50 for human HepG2 cells in presence of 1% FBS to MIC for Acinetobacter baumannii ATCC 17978; format: toxicity; conditions: read-out: Selectivity Index
[2] = Selectivity index, ratio of CC50 for human HepG2 cells in presence of 1% FBS to MIC for methicillin-resistant Staphylococcus aureus ATCC 43300; format: toxicity; conditions: read-out: Selectivity Index
Outline: (§1)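 Selectivity index is CC50 (1% FBS) divided by MIC. […] They then got compound at 300 to 0.14 µM (3-fold steps) for 24 h at 37 °C, 5% CO2. Resazurin (10 µM, 2 h) was read at ex/em 560/590 in duplicate wells. For MIC, CLSI broth microdilution was run in CaMHB with ~10^6 cfu/mL inoculum and 0–128 µM compound.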

[3] = Selectivity index, ratio of CC50 for human HepG2 cells in presence of 1% FBS to IC50 for CQ-sensitive GFP-fused Plasmodium falciparum D10; format: toxicity; conditions: read-out: Ratio IC50
Acinetobacter baumannii [4] = test: Antibacterial activity against Acinetobacter baumannii ATCC 19606 col10 after 18 hrs by broth microdilution method; format: functional; conditions: ATCC 19606 = CIP 70.34 = JCM 6841 col10, 18 h
Outline: (§2)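 Broth microdilution per CLSI in cation-adjusted Mueller-Hinton broth. 100 µL inoculum (~10^6 cfu/mL in CaMHB) mixed with 100 µL CaMHB containing compound, 0 to 128 µM. Incubated 18 h at 37 °C. MIC taken as the lowest concentration with no visible growth. Polymyxin B served as positive control. Isolates were stored at -80 °C in tryptone soy broth with 20% glycerol.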

[5] = Selectivity index, ratio of CC50 for human HepG2 cells in presence of 1% FBS to MIC for Escherichia coli N11281; format: toxicity; conditions: read-out: Selectivity Index
Staphylococcus aureus [6] = test: Antibacterial activity against vancomycin-intermediate Staphylococcus aureus ATCC 700698 after 18 hrs by broth microdilution method; format: functional; conditions: ATCC 700698, 18 h; outline: as §2
[7] = Selectivity index, ratio of CC50 for human HepG2 cells in presence of 1% FBS to MIC for Acinetobacter baumannii isolate 246-01-C; format: toxicity; conditions: read-out: Selectivity Index
[8] = Selectivity index, ratio of CC50 for human HepG2 cells in presence of 1% FBS to MIC for Acinetobacter baumannii ATCC 19606 col10; format: toxicity; conditions: read-out: Selectivity Index
[9] = Selectivity index, ratio of CC50 for human HepG2 cells in presence of 1% FBS to MIC for vancomycin-resistant Enterococcus faecium ATCC 700221; format: toxicity; conditions: read-out: Selectivity Index; outline: as §1
Pseudomonas aeruginosa [10] = test: Antibacterial activity against Pseudomonas aeruginosa ATCC 27853 after 18 hrs by broth microdilution method; format: functional; conditions: ATCC 27853, 18 h; outline: as §2
[11] = Selectivity index, ratio of CC50 for human HepG2 cells in presence of 1% FBS to MIC for Escherichia coli N4149; format: toxicity; conditions: read-out: Selectivity Index
[12] = Selectivity index, ratio of CC50 for human HepG2 cells in presence of 1% FBS to MIC for Klebsiella pneumoniae isolate M320445; format: toxicity; conditions: read-out: Selectivity Index
Acinetobacter baumannii [13] = test: Antibacterial activity against Acinetobacter baumannii ATCC 19606 after 18 hrs by broth microdilution method; format: functional; conditions: ATCC 19606 = CIP 70.34 = JCM 6841, 18 h; outline: as §2
Pseudomonas aeruginosa [14] = test: Antibacterial activity against Pseudomonas aeruginosa isolate 912 after 18 hrs by broth microdilution method; format: functional; conditions: isolate 912, 18 h; outline: as §2
[15] = Selectivity index, ratio of CC50 for human HepG2 cells in presence of 1% FBS to MIC for vancomycin-intermediate Staphylococcus aureus ATCC 700698; format: toxicity; conditions: read-out: Selectivity Index; outline: as §1
[16] = Selectivity index, ratio of CC50 for human HepG2 cells in presence of 1% FBS to MIC for Klebsiella pneumoniae isolate 248-33-D; format: toxicity; conditions: read-out: Selectivity Index
Klebsiella pneumoniae [17] = test: Antibacterial activity against Klebsiella pneumoniae isolate 224-11-C after 18 hrs by broth microdilution method; format: functional; outline: as §2
Pseudomonas aeruginosa [18] = test: Antibacterial activity against Pseudomonas aeruginosa isolate M146201 after 18 hrs by broth microdilution method; format: functional; conditions: isolate M146201, 18 h; outline: as §2
Plasmodium falciparum = test: Growth inhibition of CQ-sensitive GFP-fused Plasmodium falciparum D10 after 90 hrs by ethidium bromide staining based flow cytometry; format: functional, organism-based; conditions: D10, 90 h
Outline: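 Parasites cultured in human O+ erythrocytes in RPMI-HEPES pH 7.4 with hypoxanthine, NaHCO3, gentamicin and 0.5% Albumax II under 1% O2/4% CO2 at 37 °C. Synchronised to rings with heparin plus sorbitol. Set up at 1% parasitaemia and 1% haematocrit with 10x compound added. Cultured 90 h to next-cycle trophozoites. Stained with 10 µg/mL ethidium bromide for 1 h, washed, parasitaemia counted by flow cytometry with GFP gating.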

[19] = Selectivity index, ratio of CC50 for human HepG2 cells in presence of 1% FBS to MIC for Pseudomonas aeruginosa ATCC 27853; format: toxicity; conditions: read-out: Selectivity Index; outline: as §1
[20] = Cytotoxicity against human HepG2 cells after 24 hrs in presence of 1% FBS by resazurin dye based assay; format: cell-based
Outline: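 HepG2 cells seeded at 4000/well in DMEM with 1% FBS and allowed to attach for 24 h at 37 °C, 5% CO2. Compounds added from 300 to 0.14 µM in 3-fold steps and incubated 24 h. 10 µM resazurin added for 2 h, fluorescence read at ex/em 560/590. Percent viability computed relative to untreated and negative controls, duplicate wells.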

Escherichia coli [21] = test: Antibacterial activity against Escherichia coli N11281 after 18 hrs by broth microdilution method; format: functional; conditions: N11281, 18 h; outline: as §2
[22] = Selectivity index, ratio of CC50 for human HepG2 cells in presence of 1% FBS to MIC for Pseudomonas aeruginosa isolate 18878B klon 1; format: toxicity; conditions: read-out: Selectivity Index; outline: as §1
Staphylococcus aureus [23] = test: Antibacterial activity against vancomycin-resistant Staphylococcus aureus ATCC 700699 after 18 hrs by broth microdilution method; format: functional; conditions: ATCC 700699, 18 h; outline: as §2
Escherichia coli [24] = test: Antibacterial activity against Escherichia coli N2381 after 18 hrs by broth microdilution method; format: functional; conditions: N2381, 18 h; outline: as §2
[25] = Selectivity index, ratio of CC50 for human HepG2 cells in presence of 1% FBS to MIC for Pseudomonas aeruginosa isolate 912; format: toxicity; conditions: read-out: Selectivity Index; outline: as §1
[26] = Selectivity index, ratio of CC50 for human HepG2 cells in presence of 1% FBS to MIC for Pseudomonas aeruginosa isolate M146201; format: toxicity; conditions: read-out: Selectivity Index; outline: as §1
Acinetobacter baumannii [27] = test: Antibacterial activity against Acinetobacter baumannii isolate 246-01-C after 18 hrs by broth microdilution method; format: functional; outline: as §2
Enterococcus faecium = test: Antibacterial activity against vancomycin-resistant Enterococcus faecium ATCC 700221 after 18 hrs by broth microdilution method; format: functional; conditions: ATCC 700221, 18 h; outline: as §2
Klebsiella pneumoniae [28] = test: Antibacterial activity against Klebsiella pneumoniae isolate M320445 after 18 hrs by broth microdilution method; format: functional; conditions: isolate M320445, 18 h; outline: as §2
Pseudomonas aeruginosa [29] = test: Antibacterial activity against Pseudomonas aeruginosa isolate 19147nm after 18 hrs by broth microdilution method; format: functional; outline: as §2
Klebsiella pneumoniae [30] = test: Antibacterial activity against Klebsiella pneumoniae ATCC 13883 after 18 hrs by broth microdilution method; format: functional; conditions: ATCC 13883, 18 h; outline: as §2
[31] = Selectivity index, ratio of CC50 for human HepG2 cells in presence of 1% FBS to MIC for Klebsiella pneumoniae isolate 1; format: toxicity; conditions: read-out: Selectivity Index

| SMILES | selectivity ratio [1] | selectivity ratio [2] | selectivity ratio [3] | MIC (Acinetobacter baumannii [4]) | selectivity ratio [5] | MIC (Staphylococcus aureus [6]) | selectivity ratio [7] | selectivity ratio [8] | selectivity ratio [9] | MIC (Pseudomonas aeruginosa [10]) | selectivity ratio [11] | selectivity ratio [12] | MIC (Acinetobacter baumannii [13]) | MIC (Pseudomonas aeruginosa [14]) | selectivity ratio [15] | selectivity ratio [16] | MIC (Klebsiella pneumoniae [17]) | MIC (Pseudomonas aeruginosa [18]) | IC50 (Plasmodium falciparum) | selectivity ratio [19] | other results |
| --- | --- | --- | --- | --- | --- | --- | --- | --- | --- | --- | --- | --- | --- | --- | --- | --- | --- | --- | --- | --- | --- |
| c1ccc2c(c1)[I+]c1c-2ccc2ccccc12 | 0.69 | 0.34 | 5.8 | 1.1 µM | 0.04 | 4.2 µM | 0.17 | 0.69 | 0.69 | 8.4 µM | 0.02 | 0.04 | 4.2 µM | 2.1 µM | 0.17 | 0.02 | 34 µM | 8.4 µM | 120 nM | 0.09 | CC50 at 24 h [20]: 720 nM; MIC (Escherichia coli [21]): 17 µM; selectivity ratio [22]: 0.34; MIC (Staphylococcus aureus [23]): 4.2 µM; MIC (Escherichia coli [24]): 8.4 µM; selectivity ratio [25]: 0.34; selectivity ratio [26]: 0.09; MIC (Acinetobacter baumannii [27]): 4.2 µM; MIC (Enterococcus faecium): 1.1 µM; MIC (Klebsiella pneumoniae [28]): 17 µM; MIC (Pseudomonas aeruginosa [29]): 2.1 µM; MIC (Klebsiella pneumoniae [30]): 8.4 µM; selectivity ratio [31]: 0.02 |
| Fc1ccc2c(c1)[I+]c1ccccc1-2 | 5.3 | 2.6 | 105 | 2.2 µM | 0.08 | 8.9 µM | 2.6 | 2.6 | 2.6 | 8.9 µM | 0.08 | 0.16 | 4.5 µM | 1.1 µM | 0.66 | 0.16 | 72 µM | 2.2 µM | 60 nM | 0.66 | CC50 at 24 h [20]: 5900 nM; MIC (Escherichia coli [21]): 18 µM; selectivity ratio [22]: 5.3; MIC (Staphylococcus aureus [23]): 8.9 µM; MIC (Escherichia coli [24]): 18 µM; selectivity ratio [25]: 5.3; selectivity ratio [26]: 2.6; MIC (Acinetobacter baumannii [27]): 4.5 µM; MIC (Enterococcus faecium): 2.2 µM; MIC (Klebsiella pneumoniae [28]): 36 µM; MIC (Pseudomonas aeruginosa [29]): 0.56 µM; MIC (Klebsiella pneumoniae [30]): 36 µM; selectivity ratio [31]: 0.08 |
| N#Cc1ccc2c(c1)[I+]c1ccccc1-2 | 0.75 | 0.75 | 62 | 2.2 µM | 0.05 | 8.8 µM | 0.19 | 1.5 | 1.5 | 35 µM | 0.05 | 0.09 | 18 µM | 4.4 µM | 0.37 | > 0.05 | > 71 µM | 18 µM | 50 nM | 0.09 | CC50 at 24 h [20]: 3300 nM; MIC (Escherichia coli [21]): 71 µM; selectivity ratio [22]: 0.75; MIC (Staphylococcus aureus [23]): 8.8 µM; MIC (Escherichia coli [24]): 71 µM; selectivity ratio [25]: 0.75; selectivity ratio [26]: 0.19; MIC (Acinetobacter baumannii [27]): 18 µM; MIC (Enterococcus faecium): 2.2 µM; MIC (Klebsiella pneumoniae [28]): 35 µM; MIC (Pseudomonas aeruginosa [29]): 2.2 µM; MIC (Klebsiella pneumoniae [30]): 18 µM; selectivity ratio [31]: > 0.05 |
| Clc1ccc2c(c1)[I+]c1ccccc1-2 | 2 | 0.51 | 15 | 1.1 µM | 0.26 | 2.2 µM | 0.51 | 1 | 1 | 8.7 µM | 0.13 | 0.13 | 2.2 µM | 1.1 µM | 0.51 | 0.06 | 17 µM | 2.2 µM | 70 nM | 0.13 | CC50 at 24 h [20]: 1100 nM; MIC (Escherichia coli [21]): 4.3 µM; selectivity ratio [22]: 2; MIC (Staphylococcus aureus [23]): 2.2 µM; MIC (Escherichia coli [24]): 8.7 µM; selectivity ratio [25]: 1; selectivity ratio [26]: 0.51; MIC (Acinetobacter baumannii [27]): 2.2 µM; MIC (Enterococcus faecium): 1.1 µM; MIC (Klebsiella pneumoniae [28]): 8.7 µM; MIC (Pseudomonas aeruginosa [29]): 0.54 µM; MIC (Klebsiella pneumoniae [30]): 8.7 µM; selectivity ratio [31]: 0.06 |
